Experimental data pooled from the literature.
Each line is one published result; the experiments were not run side by side.
nupG: nupG (Escherichia coli, UniProt P0AFF4)
PIK3C3: Phosphatidylinositol 3-kinase catalytic subunit type 3 (PIK3C3, Homo sapiens, UniProt Q8NEB9)
ADRA2C: Alpha-2C adrenergic receptor (ADRA2C, Homo sapiens, UniProt P18825)

| Compound | target | assay | conditions | measurement | result |
| --- | --- | --- | --- | --- | --- |
| COc1ccc2c(c1)c(CC(=O)O)c(C)n2C(=O)c1ccc(Cl)cc1 | Peroxisome proliferator-activated receptor gamma (Pparg, Mus musculus, UniProt P37238) | reporter gene, agonist, luciferase |  | EC50 | 12.1 µM |
| Nc1nc2c(ncn2[C@@H]2O[C@H](CO)[C@@H](O)[C@H]2O)c(=O)[nH]1 | nupG | binding, ITC |  | Kd | 46.7 µM |
| O=c1ccn([C@@H]2O[C@H](COP(=O)(O)OP(=O)(O)O[C@H]3OC[C@@H](O)[C@H](O)[C@H]3O)[C@@H](O)[C@H]2O)c(=O)[nH]1 | UDP-glucose 6-dehydrogenase (UGDH, Homo sapiens, UniProt O60701) | enzyme activity, inhibitor |  | Ki | 0.18 µM |
| C[C@]12CCC3=C4CCC(=O)C=C4CC[C@H]3[C@@H]1CC[C@@]2(O)CC#N | Estrogen receptor (ESR1, Homo sapiens, UniProt P03372) | reporter gene, agonist |  | EC50 | > 25 µM |
| CCC(S)C(C)CO (centres unmarked) | OR2M3 (Homo sapiens, UniProt Q8NG83) | cAMP, agonist, luciferase |  | EC50 | 1.4 µM |
| Cc1occc(=O)c1O | Carbonic anhydrase 14 (CA14, Homo sapiens, UniProt Q9ULX7) | enzyme activity, inhibitor, stopped-flow |  | Ki | 7.2 µM |
| Cc1cn([C@H]2C[C@H](O)[C@@H](CO)O2)c(=O)[nH]c1=O | nupG | binding, ITC |  | Kd | 162 µM |
| CCC(=O)N1CCC(C(=O)N(C)CC(=O)N2CCN(c3nc(-c4cnc(N)nc4C(F)F)nc(N4CCOCC4)n3)CC2)CC1 | PIK3C3 | binding, competition with immobilised ligand |  | Kd | 0.405 µM |
| COc1ccccc1/C=C/C(=O)NC(=S)Nc1ccc(S(=O)(=O)N(C)c2ccccc2)cc1 | G-protein coupled receptor 55 (GPR55, Homo sapiens, UniProt Q9Y2T6) | β-arrestin recruitment, agonist |  | EC50 | 0.3 µM |
| C[C@]12CC[C@H](O)CC1=CC[C@@H]1[C@@H]2CC[C@]2(C)C(c3cccnc3)=CC[C@@H]12 | Estrogen receptor (ESR1, Homo sapiens, UniProt P03372, Y537C) | ligand displacement in cells, radioligand |  | Ki | 0.25 µM |
| C[C@H]1Oc2cc(cnc2N)-c2c(nn(C)c2C#N)CN(C)C(=O)c2ccc(F)cc21 | Mitogen-activated protein kinase kinase kinase 13 (MAP3K13, Homo sapiens, UniProt O43283) | cell-free assay | lysate | Ki | 0.0327 µM |
| CCOC(=O)[C@@]12C[C@@H]1[C@@H](n1cnc3c(NC)nc(C#Cc4ccc(Cl)s4)nc31)[C@H](O)[C@@H]2O | Nociceptin receptor (OPRL1, Homo sapiens, UniProt P41146) | ligand displacement, radioligand |  | Ki | > 10 µM |
| C=CC(=O)N1CCC(C(=O)NCC(=O)N2CCN(c3nc(-c4cnc(N)nc4C(F)F)nc(N4CCOCC4)n3)CC2)CC1 | PIK3C3 | binding, competition with immobilised ligand |  | Kd | 0.054 µM |
| N[C@H]1C[C@@H](C(=O)O)CC1=C(C(F)(F)F)C(F)(F)F | Ornithine aminotransferase, mitochondrial (OAT, Homo sapiens, UniProt P04181) | binding, stopped-flow |  | Kd | 3000 µM |
| CN1CCN(c2ccc(Nc3ncc4cc(C#N)c(=O)n(C5CCCC5)c4n3)cc2)CC1 | Calcium/calmodulin-dependent protein kinase type II subunit beta (CAMK2B, Homo sapiens, UniProt Q13554) | enzyme activity, inhibitor |  | IC50 | > 10 µM |
| CCCCN1CCC(COC(=O)c2ccc(N)c(OCF)c2)CC1 | ADRA2C | cell-free assay, radioligand |  | Ki | 0.778 µM |
| CNCC[C@@H](Oc1ccccc1CCCF)c1ccccc1 | Norepinephrine transporter (Slc6a2, Rattus norvegicus, UniProt Q9WTR4) | ligand displacement, radioligand | cell membranes | Ki | 0.023 µM |
| C=CC(=O)N1CCC(C(=O)N(C)CC(=O)N2CCN(c3nc(-c4cnc(N)nc4C(F)F)nc(N4CCOCC4)n3)CC2)CC1 | PIK3C3 | binding, competition with immobilised ligand |  | Kd | 0.275 µM |
| Nc1ccnc2ccccc12 | ADRA2C | ligand displacement, radioligand | cell membranes | Ki | 81.3 µM |
| CCOCc1nc(O)c(-c2nnc(Cc3ccc(Cl)cn3)o2)c(O)c1-c1c(OC)cccc1OC | Apelin receptor (APLNR, Homo sapiens, UniProt P35414) | cell-free assay, radioligand |  | Kd | 0.00015 µM |
